ChEMBL document CHEMBL1147557, “Glycosyltransferase activity can be selectively modulated by chemical modifications of acceptor substrates” (Bioorg Med Chem Lett, 2004)
Active and inactive are the calls of the source. No cut-off for these calls is given here.

How the values were obtained:
[1] = test system: Alpha-(1,3)-fucosyltransferase 6 (Homo sapiens); experiment: Kinetic parameter of […] by fucosyltransferase 6 alpha 1,3
[2] = biological target: T1, Beta-galactoside alpha-2,6-sialyltransferase 1 (Rattus norvegicus) (UniProt P13721); experiment: (§1) Kinetic parameter of sialylation by alpha-2,6-sialyltransferase
T1 sequence (whole entry): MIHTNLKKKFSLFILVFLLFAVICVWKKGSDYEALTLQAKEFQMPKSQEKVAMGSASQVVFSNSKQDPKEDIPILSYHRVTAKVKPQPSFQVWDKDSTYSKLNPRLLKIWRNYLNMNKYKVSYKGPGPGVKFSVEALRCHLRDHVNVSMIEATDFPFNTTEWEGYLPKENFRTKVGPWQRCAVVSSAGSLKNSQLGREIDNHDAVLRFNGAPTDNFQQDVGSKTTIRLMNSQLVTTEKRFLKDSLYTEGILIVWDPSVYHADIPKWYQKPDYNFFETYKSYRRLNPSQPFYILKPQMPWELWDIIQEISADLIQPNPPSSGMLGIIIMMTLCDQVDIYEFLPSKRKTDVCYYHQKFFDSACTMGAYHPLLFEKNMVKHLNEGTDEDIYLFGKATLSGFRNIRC
Outline: (§2)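 Rat liver recombinant α-2,6-sialyltransferase transferring CMP-[14C]-Neu5Ac to LacNAc-based acceptors. Apparent kinetic parameters (Km, Vmax) were determined by previously reported assays. Vmax is expressed relative to unmodified LacNAc, which is set at 1.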

[3] = test system: Alpha-(1,3)-fucosyltransferase 6 (Homo sapiens); experiment: Kinetic parameter of […] of compound by fucosyltransferase 6 alpha 1,3; Not active
[4] = substrate: CO[C@@H]1O[C@@H](CNS(C)(=O)=O)[C@@H](O[C@@H]2O[C@@H](CO)[C@H](O)[C@H](O)[C@@H]2O)[C@H](O)[C@@H]1NC(C)=O; experiment: as §1; settings: Rattus norvegicus
Outline: as §2

[5] = substrate: CO[C@@H]1O[C@@H](CO)[C@@H](O[C@@H]2O[C@@H](CO)[C@H](O)[C@H](O)[C@@H]2O)[C@H](O)[C@@H]1NC(C)=O; experiment: as §1; settings: Rattus norvegicus
Outline: as §2

[6] = substrate: COC[C@@H]1O[C@@H](OC)[C@@H](NC(C)=O)[C@@H](O)[C@@H]1O[C@@H]1O[C@@H](CO)[C@H](O)[C@H](O)[C@@H]1OC; experiment: as §1; settings: Rattus norvegicus
Outline: as §2

[7] = substrate: CO[C@@H]1O[C@@H](CNC=O)[C@@H](O[C@@H]2O[C@@H](CO)[C@H](O)[C@H](O)[C@@H]2OC)[C@H](O)[C@@H]1NC(C)=O; experiment: as §1; settings: Rattus norvegicus
Outline: as §2

[8] = substrate: CO[C@@H]1O[C@@H](CNC(C)=O)[C@@H](O[C@@H]2O[C@@H](CO)[C@H](O)[C@H](O)[C@@H]2O)[C@H](O)[C@@H]1NC(C)=O; experiment: as §1; settings: Rattus norvegicus
Outline: as §2

[9] = substrate: CO[C@@H]1O[C@@H](CN)[C@@H](O[C@@H]2O[C@@H](CO)[C@H](O)[C@H](O)[C@@H]2O)[C@H](O)[C@@H]1NC(C)=O; experiment: as §1; settings: Rattus norvegicus
Outline: as §2

[10] = substrate: CO[C@@H]1O[C@@H](CO)[C@@H](O[C@@H]2O[C@@H](CO)[C@H](O)[C@H](O)[C@@H]2OC)[C@H](O)[C@@H]1NC(C)=O; experiment: as §1; settings: Rattus norvegicus
Outline: as §2

[11] = substrate: CO[C@@H]1O[C@@H](COS(C)(=O)=O)[C@@H](O[C@@H]2O[C@@H](CO)[C@H](O)[C@H](O)[C@@H]2O)[C@H](O)[C@@H]1NC(C)=O; experiment: as §1; settings: Rattus norvegicus
Outline: as §2

[12] = substrate: COC[C@@H]1O[C@@H](OC)[C@@H](NC(C)=O)[C@@H](O)[C@@H]1O[C@@H]1O[C@@H](CO)[C@H](O)[C@H](O)[C@@H]1O; experiment: as §1; settings: Rattus norvegicus
Outline: as §2

[13] = substrate: CNC(=O)[C@@H]1O[C@@H](OC)[C@@H](NC(C)=O)[C@@H](O)[C@@H]1O[C@@H]1O[C@@H](CO)[C@H](O)[C@H](O)C1O; experiment: as §1; settings: Rattus norvegicus
Outline: as §2

[14] = substrate: CO[C@@H]1O[C@@H](CNC=O)[C@@H](O[C@@H]2O[C@@H](CO)[C@H](O)[C@H](O)[C@@H]2O)[C@H](O)[C@@H]1NC(C)=O; experiment: as §1; settings: Rattus norvegicus
Outline: as §2

[15] = substrate: CO[C@@H]1O[C@@H](C(N)=O)[C@@H](O[C@@H]2O[C@@H](CO)[C@H](O)[C@H](O)[C@@H]2O)[C@H](O)[C@@H]1NC(C)=O; experiment: as §1; settings: Rattus norvegicus
Outline: as §2

[16] = substrate: CO[C@@H]1O[C@@H](CNS(C)(=O)=O)[C@@H](O[C@@H]2O[C@@H](CO)[C@H](O)[C@H](O)[C@@H]2O)[C@H](O)[C@@H]1NC(C)=O; experiment: (§3) Apparent kinetic parameter of sialylation by alpha-2,6-sialyltransferase; settings: Rattus norvegicus
Outline: as §2

[17] = substrate: CO[C@@H]1O[C@@H](CO)[C@@H](O[C@@H]2O[C@@H](CO)[C@H](O)[C@H](O)[C@@H]2O)[C@H](O)[C@@H]1NC(C)=O; experiment: as §3; settings: Rattus norvegicus
Outline: as §2

[18] = substrate: COC[C@@H]1O[C@@H](OC)[C@@H](NC(C)=O)[C@@H](O)[C@@H]1O[C@@H]1O[C@@H](CO)[C@H](O)[C@H](O)[C@@H]1OC; experiment: as §3; settings: Rattus norvegicus
Outline: as §2

[19] = substrate: CO[C@@H]1O[C@@H](CNC=O)[C@@H](O[C@@H]2O[C@@H](CO)[C@H](O)[C@H](O)[C@@H]2OC)[C@H](O)[C@@H]1NC(C)=O; experiment: as §3; settings: Rattus norvegicus
Outline: as §2

[20] = substrate: CO[C@@H]1O[C@@H](CNC(C)=O)[C@@H](O[C@@H]2O[C@@H](CO)[C@H](O)[C@H](O)[C@@H]2O)[C@H](O)[C@@H]1NC(C)=O; experiment: as §3; settings: Rattus norvegicus
Outline: as §2

[21] = substrate: CO[C@@H]1O[C@@H](CN)[C@@H](O[C@@H]2O[C@@H](CO)[C@H](O)[C@H](O)[C@@H]2O)[C@H](O)[C@@H]1NC(C)=O; experiment: as §3; settings: Rattus norvegicus
Outline: as §2

[22] = substrate: CO[C@@H]1O[C@@H](CO)[C@@H](O[C@@H]2O[C@@H](CO)[C@H](O)[C@H](O)[C@@H]2OC)[C@H](O)[C@@H]1NC(C)=O; experiment: as §3; settings: Rattus norvegicus
Outline: as §2

[23] = substrate: CO[C@@H]1O[C@@H](COS(C)(=O)=O)[C@@H](O[C@@H]2O[C@@H](CO)[C@H](O)[C@H](O)[C@@H]2O)[C@H](O)[C@@H]1NC(C)=O; experiment: as §3; settings: Rattus norvegicus
Outline: as §2

[24] = substrate: COC[C@@H]1O[C@@H](OC)[C@@H](NC(C)=O)[C@@H](O)[C@@H]1O[C@@H]1O[C@@H](CO)[C@H](O)[C@H](O)[C@@H]1O; experiment: as §3; settings: Rattus norvegicus
Outline: as §2

[25] = substrate: CNC(=O)[C@@H]1O[C@@H](OC)[C@@H](NC(C)=O)[C@@H](O)[C@@H]1O[C@@H]1O[C@@H](CO)[C@H](O)[C@H](O)C1O; experiment: as §3; settings: Rattus norvegicus
Outline: as §2

[26] = substrate: CO[C@@H]1O[C@@H](CNC=O)[C@@H](O[C@@H]2O[C@@H](CO)[C@H](O)[C@H](O)[C@@H]2O)[C@H](O)[C@@H]1NC(C)=O; experiment: as §3; settings: Rattus norvegicus
Outline: as §2

[27] = substrate: CO[C@@H]1O[C@@H](C(N)=O)[C@@H](O[C@@H]2O[C@@H](CO)[C@H](O)[C@H](O)[C@@H]2O)[C@H](O)[C@@H]1NC(C)=O; experiment: as §3; settings: Rattus norvegicus
Outline: as §2

CO[C@@H]1O[C@@H](COS(C)(=O)=O)[C@@H](O[C@@H]2O[C@@H](CO)[C@H](O)[C@H](O)[C@@H]2O)[C@H](O)[C@@H]1NC(C)=O
Vmax / Km [1]: 3.6 | Vmax / Km [2]: 1.3

CNC(=O)[C@@H]1O[C@@H](OC)[C@@H](NC(C)=O)[C@@H](O)[C@@H]1O[C@@H]1O[C@@H](CO)[C@H](O)[C@H](O)C1O (some centres undefined)
Vmax / Km [1]: 0.4 | Vmax / Km [2]: 0.08

CO[C@@H]1O[C@@H](CO)[C@@H](O[C@@H]2O[C@@H](CO)[C@H](O)[C@H](O)[C@@H]2OC)[C@H](O)[C@@H]1NC(C)=O
Vmax / Km [1]: 3.1 | Vmax / Km [2]: 0.2

COC[C@@H]1O[C@@H](OC)[C@@H](NC(C)=O)[C@@H](O)[C@@H]1O[C@@H]1O[C@@H](CO)[C@H](O)[C@H](O)[C@@H]1O
Vmax / Km [1]: 4.5 | Vmax / Km [2]: 0.2

CO[C@@H]1O[C@@H](CN)[C@@H](O[C@@H]2O[C@@H](CO)[C@H](O)[C@H](O)[C@@H]2O)[C@H](O)[C@@H]1NC(C)=O
Vmax / Km [1]: 1.5 | Vmax / Km [2]: 0.08

CO[C@@H]1O[C@@H](C(N)=O)[C@@H](O[C@@H]2O[C@@H](CO)[C@H](O)[C@H](O)[C@@H]2O)[C@H](O)[C@@H]1NC(C)=O
Vmax / Km [3]: inactive | Vmax / Km [2]: 0.02

COC(=O)[C@@H]1O[C@@H](OC)[C@@H](NC(C)=O)[C@@H](O)[C@@H]1O[C@@H]1O[C@@H](CO)[C@H](O)[C@H](O)[C@@H]1O
Vmax / Km [1]: 1.2 | Vmax / Km [2]: 0.2

COC[C@@H]1O[C@@H](OC)[C@@H](NC(C)=O)[C@@H](O)[C@@H]1O[C@@H]1O[C@@H](CO)[C@H](O)[C@H](O)[C@@H]1OC
Vmax / Km [1]: 6.7 | Vmax / Km [2]: 0.04

CO[C@@H]1O[C@@H](CNC=O)[C@@H](O[C@@H]2O[C@@H](CO)[C@H](O)[C@H](O)[C@@H]2O)[C@H](O)[C@@H]1NC(C)=O
Vmax / Km [1]: 7.3 | Vmax / Km [2]: 1.5

CO[C@@H]1O[C@@H](CNC=O)[C@@H](O[C@@H]2O[C@@H](CO)[C@H](O)[C@H](O)[C@@H]2OC)[C@H](O)[C@@H]1NC(C)=O
Vmax / Km [1]: 9.3 | Vmax / Km [2]: 0.3

CO[C@@H]1O[C@@H](CNS(C)(=O)=O)[C@@H](O[C@@H]2O[C@@H](CO)[C@H](O)[C@H](O)[C@@H]2O)[C@H](O)[C@@H]1NC(C)=O
Vmax / Km [1]: 8.7 | Vmax / Km [2]: 0.9

CO[C@@H]1O[C@@H](CNC(C)=O)[C@@H](O[C@@H]2O[C@@H](CO)[C@H](O)[C@H](O)[C@@H]2O)[C@H](O)[C@@H]1NC(C)=O
Vmax / Km [1]: 6.8 | Vmax / Km [2]: 0.4

CO[C@@H]1O[C@@H](CO)[C@@H](O[C@@H]2O[C@@H](CO)[C@H](O)[C@H](O)[C@@H]2O)[C@H](O)[C@@H]1NC(C)=O
Vmax / Km [2]: 0.6

B1: Beta-galactoside alpha-2,6-sialyltransferase 1 (Rattus norvegicus), P13721 (protein)
chain: MIHTNLKKKFSLFILVFLLFAVICVWKKGSDYEALTLQAKEFQMPKSQEKVAMGSASQVVFSNSKQDPKEDIPILSYHRVTAKVKPQPSFQVWDKDSTYSKLNPRLLKIWRNYLNMNKYKVSYKGPGPGVKFSVEALRCHLRDHVNVSMIEATDFPFNTTEWEGYLPKENFRTKVGPWQRCAVVSSAGSLKNSQLGREIDNHDAVLRFNGAPTDNFQQDVGSKTTIRLMNSQLVTTEKRFLKDSLYTEGILIVWDPSVYHADIPKWYQKPDYNFFETYKSYRRLNPSQPFYILKPQMPWELWDIIQEISADLIQPNPPSSGMLGIIIMMTLCDQVDIYEFLPSKRKTDVCYYHQKFFDSACTMGAYHPLLFEKNMVKHLNEGTDEDIYLFGKATLSGFRNIRC
Vmax [4]: 0.7 | Vmax [5]: 1 | Vmax [6]: 0.5 | Vmax [7]: 1 | Vmax [8]: 0.6 | Vmax [9]: 0.5 | Vmax [10]: 0.8 | Vmax [11]: 0.9 | Vmax [12]: 0.8 | Vmax [13]: 0.2 | Vmax [14]: 1.6 | Vmax [15]: < 0.2 | Km [16]: 800 µM | Km [17]: 1700 µM | Km [18]: 11200 µM | Km [19]: 3100 µM | Km [20]: 1400 µM | Km [21]: 5800 µM | Km [22]: 4100 µM | Km [23]: 700 µM | Km [24]: 4300 µM | Km [25]: 2400 µM | Km [26]: 1100 µM | Km [27]: > 10000 µM
